Assay results as given in the array DNA melting data of Ke et al. (doi:10.1101/2024.01.08.574731).

What was measured:
[1] = folding enthalpy; higher = less favourable; fluorescence melt of hairpins on a sequencing array, two-state fit; settings: sodium 0.088 M
How it was run: (§1)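 Bootstrapped two-state fits yielded melting temperature and folding enthalpy for library hairpins. Cy3 fluorescence, with annealed Cy3 and quencher oligos, was imaged on a sequenced MiSeq flow cell in 50 mM Na-HEPES pH 8.0, 25 mM NaCl in 2.5 °C steps up to 60 °C, and normalised to pre-quench Cy3 and to control constructs. Four replicates were combined by inverse variance, and fitted temperatures were raised by 9.35 °C to match UV melts.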

[2] = melting temperature; fluorescence melt of hairpins on a sequencing array, two-state fit, raised by 9.35 °C to match UV melts; settings: sodium 0.088 M
How it was run: as §1

Row | Sequence | folding enthalpy [1] [kcal/mol] | Tm [2] [°C]
1 | GTCCTGCGAAAGCACGAC (((.(((....))).))) | -21.4 | 42.6
2 | GTCCTGCGAAAGCATGAC (((.(((....))).))) | -26 | 49.9
3 | GTCCTGGGAAACCAGAAC ((.((((....)))).)) | -19.7 | 35.5
4 | GTCCTGGGAAACTAGGAC (((((.(....).))))) | -42.9 | 49.1
5 | GTCCTTGAAAAAGGAC ((((((....)))))) | -33.2 | 56
6 | GTCCTTGGAAACAAAGAC (((.(((....))).))) | -13.3 | 30.4
7 | GTCGAAACGAAAGTTGAC (((..(((....)))))) | -18.5 | 37.2
8 | GTCGAAGGAAACTTCGAC (((((((....))))))) | -48.6 | 62.2
9 | GTCGACGAAAGTCAAGAC ((((((....)))..))) | -20.4 | 43.8
10 | GTCGACGAAAGTCAGAC ((((((....))).))) | -35.2 | 52.3
11 | GTCGACGAAAGTCAGGAC ((((((....)))..))) | -17.6 | 41.7
12 | GTCGACGAAAGTCATGAC ((((((....)))..))) | -15.6 | 40.7
13 | GTCGACGAAAGTCTGGAC ((((((....)))..))) | -16.1 | 39.8
14 | GTCGAGAAATCGAC (((((....))))) | -26.8 | 55.5
15 | GTCGAGGGAAACCCCGAC ((((.((....)).)))) | -38.9 | 52
16 | GTCGAGGGAAACCTTGGC (.(.(((....))).).) | -21.8 | 36
17 | GTCGATCGAAAGATGGAC (((.(((....))).))) | -28.3 | 48.6
18 | GTCGATCGAAAGATTGAC (((.(((....))).))) | -51.8 | 53.6
19 | GTCGATGCGAAAGCAGAC (((..(((....)))))) | -16.1 | 46
20 | GTCGATGGAAACGTTGAC (((.(.(....).).))) | -20.5 | 34.6
21 | GTCGCAGCGAAAGCTGAC (((..(((....)))))) | -9.2 | 37.1
22 | GTCGCAGGAAACTGCGGC (.(((((....))))).) | -32.2 | 64.5
23 | GTCGCCGAAAGGCCAGAC ((((((....)))..))) | -13.5 | 40.7

Row | Sequence | folding enthalpy [1] [kcal/mol] | Tm [2] [°C]
24 | GTCGCCGAAAGGCCGAC ((((((....))).))) | -18.1 | 60.7
25 | GTCGCCGAAAGGCGCGAC ((((((....)))..))) | -11.3 | 58.4
26 | GTCGCCGAAAGGCGGAC ((((((....))).))) | -11.2 | 58
27 | GTCGCCGAAAGGCGGGAC ((((((....)))..))) | -6.81 | 41
28 | GTCGCCGAAAGGCTGGAC ((((((....)))..))) | -13.1 | 44
29 | GTCGCCGGAAACGGTGGC (.(.(((....))).).) | -25.5 | 52.2
30 | GTCGCCTCGAAAGAGGAC (((..(((....)))))) | -9.5 | 31.3
31 | GTCGCTGGAAACAACGAC ((((.((....)).)))) | -38.5 | 47.1
32 | GTCGCTGGAAACAGCGGC (.(((((....))))).) | -23.4 | 65.6
33 | GTCGGAGGAAACTCCGGC (.(((((....))))).) | -30.5 | 58.5
34 | GTCGGAGGAAACTTCGGC (.((.((....)).)).) | -24.3 | 38.4
35 | GTCGGCGAAAGCCAGAC ((((((....))).))) | -16.4 | 59.4
36 | GTCGGCGAAAGCCATGAC ((((((....)))..))) | -13.9 | 42.4
37 | GTCGGCGAAAGCCGGGAC ((((((....)))..))) | -8.08 | 44.1
38 | GTCGGCGAAAGCCTAGAC ((((((....)))..))) | -18.1 | 47.1
39 | GTCGGCGAAAGCCTGAC ((((((....))).))) | -15.6 | 56.9
40 | GTCGGCGGAAACGTCGGC (.((.((....)).)).) | -35.5 | 54
41 | GTCGGGGGAAACCCCAAC ((.((((....)))).)) | -16.1 | 38.5
42 | GTCGGGGGAAACCTCGGC (.((.((....)).)).) | -35.4 | 44.9
43 | GTCGGTCGAAAGACTGAC (((.(((....))).))) | -38.1 | 61.2
44 | GTCGGTGGAAACGCTGAC (((.(.(....).).))) | -20 | 42.6
45 | GTCGGTGGAAACGTCGAC ((((..(....)..)))) | -19.7 | 45.3
